Test results taken from publication PMC6688905 (Journal of medicinal chemistry, 2018).
Entries after “also recorded” stand apart in the source; their conditions may differ.

Legend:
[1] = system: EGFR and ERK1/2 phosphorylation in EGF-stimulated HeLa cells; assay: PI3K inhibition in live cells, Western blot of EGFR and ERK1/2 phosphorylation; assay type: cell-based; conditions: serum-starved HeLa cells, 10 min pretreatment, EGF stimulation
In short: (§1)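 HeLa cells were serum-starved overnight, then pretreated 10 min with test compound at the indicated concentrations and stimulated with 10 ng mL−1 EGF for 5 min. Cells were lysed in boiling SDS sample buffer and protein was quantified at 660 nm. Equal protein was run on SDS-PAGE, Western-blotted with ECL detection, and probed for AKT, pAKT Ser473/Thr308, ERK1/2, pERK1/2 Thr202/Tyr204, EGFR, pEGFR Tyr1068 and GAPDH.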

[2] = system: AKT phosphorylation (Ser473, Thr308) in EGF-stimulated HeLa cells; assay: PI3K inhibition in live cells, Western blot of AKT phosphorylation; assay type: cell-based; conditions: serum-starved HeLa cells, 10 min pretreatment, EGF stimulation
In short: as §1

PI3Kα (p110α/p85α) = PI3Kα (p110α/p85α) (Homo sapiens, UniProt P42336); assay: MS timecourse for covalent modification of PI3K; conditions: 4 μM neolymphostin A with 2 μM PI3Kα
aurora kinase B (AURKB) = aurora kinase B (AURKB) (Homo sapiens, UniProt Q96GD4); assay: KINOMEscan kinase selectivity panel; assay type: binding; conditions: 1 μM
[3] = biological target: c-Jun N-terminal kinase 2 (JNK2) (Homo sapiens, UniProt P45984); assay: KINOMEscan kinase selectivity panel; assay type: binding; conditions: 1 μM
[4] = system: National Cancer Institute 60-cell line panel; assay: NCI 60-cell line anticancer screen; assay type: cell-based; conditions: read-out: GI50 values
In short: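 Cancer cell lines covering leukemia, non-small cell lung, colon, CNS, melanoma, ovarian, renal, prostate and breast were tested with 5-point dose-response curves, top concentration 50 μM. GI50, TGI and LC50 were calculated from the curves.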

[5] = behaviour in buffer at higher concentrations; assay type: physicochemical
aurora kinase A (AURKA) = biological target: T1, aurora kinase A (AURKA) (Homo sapiens, UniProt O14965); assay: KINOMEscan kinase selectivity panel; assay type: binding; conditions: 1 μM
T1 sequence (O14965 1-403): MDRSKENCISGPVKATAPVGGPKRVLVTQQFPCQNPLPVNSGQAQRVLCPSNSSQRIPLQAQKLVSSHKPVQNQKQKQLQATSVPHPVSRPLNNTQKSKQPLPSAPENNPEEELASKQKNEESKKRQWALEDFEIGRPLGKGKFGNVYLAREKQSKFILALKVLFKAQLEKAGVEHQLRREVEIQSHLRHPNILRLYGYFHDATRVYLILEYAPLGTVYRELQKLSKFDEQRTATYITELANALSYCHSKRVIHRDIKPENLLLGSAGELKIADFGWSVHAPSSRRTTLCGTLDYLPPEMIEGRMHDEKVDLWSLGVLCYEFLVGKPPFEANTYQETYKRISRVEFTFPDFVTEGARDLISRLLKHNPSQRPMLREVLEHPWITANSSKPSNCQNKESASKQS

[6] = biological target: c-Jun N-terminal kinase 3 (JNK3) (Homo sapiens, UniProt P53779); assay: KINOMEscan kinase selectivity panel; assay type: binding; conditions: 1 μM
[7] = biological target: T2, Polo-like kinase 4 (PLK4) (Homo sapiens, UniProt O00444); assay: KINOMEscan kinase selectivity panel; assay type: binding; conditions: 1 μM
T2 sequence (O00444 1-970): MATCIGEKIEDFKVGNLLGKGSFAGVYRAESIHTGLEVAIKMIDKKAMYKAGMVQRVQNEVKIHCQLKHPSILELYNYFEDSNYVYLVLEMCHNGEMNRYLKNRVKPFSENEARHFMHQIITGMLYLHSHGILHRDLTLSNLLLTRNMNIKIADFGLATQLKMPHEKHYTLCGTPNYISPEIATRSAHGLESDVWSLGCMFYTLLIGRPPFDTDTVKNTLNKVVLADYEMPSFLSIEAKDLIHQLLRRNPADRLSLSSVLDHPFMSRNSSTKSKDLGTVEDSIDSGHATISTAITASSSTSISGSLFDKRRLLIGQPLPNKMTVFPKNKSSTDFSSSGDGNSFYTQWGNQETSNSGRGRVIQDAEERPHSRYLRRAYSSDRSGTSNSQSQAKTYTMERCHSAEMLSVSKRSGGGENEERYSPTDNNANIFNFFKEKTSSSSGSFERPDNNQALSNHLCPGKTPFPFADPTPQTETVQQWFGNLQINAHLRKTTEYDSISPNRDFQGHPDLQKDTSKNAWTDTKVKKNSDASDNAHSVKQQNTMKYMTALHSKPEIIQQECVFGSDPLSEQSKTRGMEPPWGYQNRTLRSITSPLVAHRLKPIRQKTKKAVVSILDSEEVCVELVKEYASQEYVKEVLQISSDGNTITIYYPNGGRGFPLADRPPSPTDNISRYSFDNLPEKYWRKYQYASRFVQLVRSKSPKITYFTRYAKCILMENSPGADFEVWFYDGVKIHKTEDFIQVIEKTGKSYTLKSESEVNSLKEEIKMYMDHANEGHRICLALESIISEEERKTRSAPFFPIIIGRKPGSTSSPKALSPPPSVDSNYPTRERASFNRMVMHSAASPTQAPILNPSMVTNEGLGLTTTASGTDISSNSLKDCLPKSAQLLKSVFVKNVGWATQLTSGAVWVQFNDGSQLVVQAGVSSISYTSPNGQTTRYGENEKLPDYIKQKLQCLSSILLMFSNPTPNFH

[8] = biological target: c-Jun N-terminal kinase 1 (JNK1) (Homo sapiens, UniProt P45983); assay: KINOMEscan kinase selectivity panel; assay type: binding; conditions: 1 μM
PI3Kα = PI3Kα (Homo sapiens, UniProt P42336); assay: KINOMEscan kinase selectivity panel; assay type: binding; conditions: 1 μM
[9] = NMR-based reactivity of electrophile toward Nα-acetyl lysine; assay type: physicochemical; conditions: 100 mM phosphate buffer pH 7.4, ten-fold excess of N^α-acetyl lysine, 25 °C

Chain of c-Jun N-terminal kinase 3 (JNK3) (P53779 whole entry): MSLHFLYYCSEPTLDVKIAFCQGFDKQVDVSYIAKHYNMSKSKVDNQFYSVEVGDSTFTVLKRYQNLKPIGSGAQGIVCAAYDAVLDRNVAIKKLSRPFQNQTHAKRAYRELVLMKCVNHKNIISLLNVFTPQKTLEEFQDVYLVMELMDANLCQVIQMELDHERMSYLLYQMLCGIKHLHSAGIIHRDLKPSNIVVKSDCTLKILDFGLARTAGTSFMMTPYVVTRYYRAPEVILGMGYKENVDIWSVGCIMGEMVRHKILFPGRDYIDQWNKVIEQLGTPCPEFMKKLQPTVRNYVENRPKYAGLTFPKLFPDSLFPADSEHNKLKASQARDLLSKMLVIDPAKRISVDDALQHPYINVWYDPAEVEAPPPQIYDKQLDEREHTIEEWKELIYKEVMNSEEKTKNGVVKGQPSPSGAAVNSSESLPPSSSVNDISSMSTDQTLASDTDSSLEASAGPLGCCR
Chain of c-Jun N-terminal kinase 1 (JNK1) (P45983 whole entry): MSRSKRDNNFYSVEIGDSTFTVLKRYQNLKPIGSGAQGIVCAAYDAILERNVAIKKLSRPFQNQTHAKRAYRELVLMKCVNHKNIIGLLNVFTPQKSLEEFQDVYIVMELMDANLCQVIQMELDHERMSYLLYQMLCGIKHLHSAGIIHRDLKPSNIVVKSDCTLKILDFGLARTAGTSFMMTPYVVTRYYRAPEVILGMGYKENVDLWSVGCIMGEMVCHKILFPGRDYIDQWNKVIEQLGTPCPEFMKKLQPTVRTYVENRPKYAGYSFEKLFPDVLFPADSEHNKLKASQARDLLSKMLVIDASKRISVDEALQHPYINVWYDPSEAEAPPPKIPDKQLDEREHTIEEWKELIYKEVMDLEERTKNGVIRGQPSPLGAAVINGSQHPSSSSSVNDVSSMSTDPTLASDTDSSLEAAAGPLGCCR
Chain of aurora kinase B (AURKB) (Q96GD4 whole entry): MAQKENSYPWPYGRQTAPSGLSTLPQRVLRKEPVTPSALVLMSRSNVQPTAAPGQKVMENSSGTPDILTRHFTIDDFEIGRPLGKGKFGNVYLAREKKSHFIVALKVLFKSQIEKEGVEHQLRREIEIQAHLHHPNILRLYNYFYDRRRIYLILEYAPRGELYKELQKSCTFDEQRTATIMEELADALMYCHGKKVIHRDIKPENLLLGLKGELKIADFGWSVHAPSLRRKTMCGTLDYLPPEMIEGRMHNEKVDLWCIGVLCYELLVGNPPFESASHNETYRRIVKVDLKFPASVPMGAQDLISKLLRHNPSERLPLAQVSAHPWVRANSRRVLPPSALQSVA
Chain of PI3Kα (P42336 whole entry): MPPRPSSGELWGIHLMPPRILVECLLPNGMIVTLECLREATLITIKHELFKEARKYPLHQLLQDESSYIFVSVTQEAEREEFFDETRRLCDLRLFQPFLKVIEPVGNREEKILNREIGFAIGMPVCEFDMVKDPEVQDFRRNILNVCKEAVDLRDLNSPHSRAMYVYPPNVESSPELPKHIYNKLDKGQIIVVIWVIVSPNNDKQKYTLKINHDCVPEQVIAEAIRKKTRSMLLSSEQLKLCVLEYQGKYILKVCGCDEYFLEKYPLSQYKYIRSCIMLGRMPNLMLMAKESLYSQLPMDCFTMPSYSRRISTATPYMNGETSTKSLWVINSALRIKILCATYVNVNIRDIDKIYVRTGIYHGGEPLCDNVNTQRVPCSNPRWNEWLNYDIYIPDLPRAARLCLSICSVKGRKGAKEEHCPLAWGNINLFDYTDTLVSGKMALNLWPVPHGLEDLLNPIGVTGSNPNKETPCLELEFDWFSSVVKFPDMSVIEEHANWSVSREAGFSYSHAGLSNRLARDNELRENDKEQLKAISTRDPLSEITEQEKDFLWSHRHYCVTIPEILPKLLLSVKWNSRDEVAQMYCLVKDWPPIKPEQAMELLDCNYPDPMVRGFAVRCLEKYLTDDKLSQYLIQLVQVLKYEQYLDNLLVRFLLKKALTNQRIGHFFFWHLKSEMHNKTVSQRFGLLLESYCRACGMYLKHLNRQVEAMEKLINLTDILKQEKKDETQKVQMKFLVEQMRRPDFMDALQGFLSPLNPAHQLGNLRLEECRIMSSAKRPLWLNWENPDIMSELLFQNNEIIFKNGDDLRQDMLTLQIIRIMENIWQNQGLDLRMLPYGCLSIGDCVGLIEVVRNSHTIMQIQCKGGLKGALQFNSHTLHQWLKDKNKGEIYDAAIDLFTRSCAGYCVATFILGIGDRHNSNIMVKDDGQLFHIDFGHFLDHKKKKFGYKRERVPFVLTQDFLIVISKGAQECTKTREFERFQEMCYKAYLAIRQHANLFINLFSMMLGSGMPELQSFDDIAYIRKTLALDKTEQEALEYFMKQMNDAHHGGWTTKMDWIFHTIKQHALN
Chain of PI3Kα (p110α/p85α) (P42336 whole entry, species assumed): as the sequence (P42336 whole entry) above
Chain of PI3Kα (p110α/p85α) (P27986 whole entry partner, species assumed): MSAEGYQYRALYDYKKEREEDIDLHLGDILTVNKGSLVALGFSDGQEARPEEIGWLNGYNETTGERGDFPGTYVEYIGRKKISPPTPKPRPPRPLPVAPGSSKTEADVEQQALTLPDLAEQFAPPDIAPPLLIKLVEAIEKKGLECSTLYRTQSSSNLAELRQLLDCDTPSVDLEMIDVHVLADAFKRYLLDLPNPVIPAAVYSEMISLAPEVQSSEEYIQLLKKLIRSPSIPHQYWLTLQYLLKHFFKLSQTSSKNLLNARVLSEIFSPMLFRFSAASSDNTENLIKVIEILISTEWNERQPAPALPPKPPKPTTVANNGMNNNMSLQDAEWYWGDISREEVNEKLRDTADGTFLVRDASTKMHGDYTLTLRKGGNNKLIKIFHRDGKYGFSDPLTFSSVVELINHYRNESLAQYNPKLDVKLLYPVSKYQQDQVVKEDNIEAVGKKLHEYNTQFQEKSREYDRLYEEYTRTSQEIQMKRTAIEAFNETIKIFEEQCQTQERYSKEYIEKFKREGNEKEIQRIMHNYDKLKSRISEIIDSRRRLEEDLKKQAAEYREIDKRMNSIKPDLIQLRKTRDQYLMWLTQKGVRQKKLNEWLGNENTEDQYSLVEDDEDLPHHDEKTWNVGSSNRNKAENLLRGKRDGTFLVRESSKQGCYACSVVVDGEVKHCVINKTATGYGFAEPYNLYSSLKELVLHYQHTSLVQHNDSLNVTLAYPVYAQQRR
Chain of c-Jun N-terminal kinase 2 (JNK2) (P45984 whole entry): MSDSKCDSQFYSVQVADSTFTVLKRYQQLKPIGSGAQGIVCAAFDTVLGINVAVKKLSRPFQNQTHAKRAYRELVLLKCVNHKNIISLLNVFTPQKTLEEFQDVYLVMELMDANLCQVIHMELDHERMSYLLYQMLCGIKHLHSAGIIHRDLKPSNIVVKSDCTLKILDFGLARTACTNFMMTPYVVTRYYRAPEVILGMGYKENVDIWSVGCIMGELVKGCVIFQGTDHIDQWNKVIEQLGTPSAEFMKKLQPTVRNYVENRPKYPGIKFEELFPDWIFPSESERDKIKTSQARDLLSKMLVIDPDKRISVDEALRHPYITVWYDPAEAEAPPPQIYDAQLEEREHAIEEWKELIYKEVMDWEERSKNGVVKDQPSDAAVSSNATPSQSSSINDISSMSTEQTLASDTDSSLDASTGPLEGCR

COC[C@H]1OC(=O)c2coc3c2[C@@]1(C)C1=C(C3=O)[C@@H]2CCC(=O)[C@@]2(C)C[C@H]1OC(C)=O [wortmannin, reference compound]
effect on EGFR or ERK1/2 phosphorylation [1]: without affecting phosphorylation of EGFR or ERK1/2 | effect on AKT phosphorylation [2]: blocked phosphorylation of AKT on Ser473 and Thr308

CO/C=C/C(=O)c1cc2c3c(c(N)cc(NC(=O)C(C)C)c3n1)N=C2 [neolymphostin, neolymphostin A]
effect on EGFR or ERK1/2 phosphorylation [1]: did not affect phosphorylation of EGFR or ERK1/2; also recorded: no apparent effect | time to complete covalent modification of the kinase (PI3Kα (p110α/p85α)): ≤ 2 min | % vs. control (aurora kinase B (AURKB)): 1.9% | % vs. control [3]: 0.15% | GI50 [4]: 6 to 840 nM | solubility behaviour [5]: appears to aggregate and “crash out” of solution at higher concentrations in buffer | % vs. control (aurora kinase A (AURKA)): 1.5% | effect on AKT phosphorylation [2]: blocked phosphorylation of AKT at S473 and T308 | % vs. control [6]: 0.2% | % vs. control [7]: 0.95% | % vs. control [8]: 0.25% | % vs. control (PI3Kα): 0%

CO/C=C/C(=O)c1ccccn1 [compound 6, (E)-3-methoxy-1-(pyridin-2-yl)prop-2-en-1-one]
reaction with N^α-acetyl lysine [9]: no reaction was observed

CC(C)C(=O)Nc1cc(N)c2c3c(cc(C(=O)CCO)nc13)C=N2 [neolymphostinol]
effect on AKT phosphorylation [2]: largely unaffected
